The values that follow come from ChEMBL document CHEMBL3774327, “Design, synthesis, and analysis of antagonists of GPR55: Piperidine-substituted 1,3,4-oxadiazol-2-ones” (Bioorg Med Chem Lett, 2016).

Sequence of G-protein coupled receptor 55 (Q9Y2T6 whole entry, looked up, stated change not applied, the tested form may be a part): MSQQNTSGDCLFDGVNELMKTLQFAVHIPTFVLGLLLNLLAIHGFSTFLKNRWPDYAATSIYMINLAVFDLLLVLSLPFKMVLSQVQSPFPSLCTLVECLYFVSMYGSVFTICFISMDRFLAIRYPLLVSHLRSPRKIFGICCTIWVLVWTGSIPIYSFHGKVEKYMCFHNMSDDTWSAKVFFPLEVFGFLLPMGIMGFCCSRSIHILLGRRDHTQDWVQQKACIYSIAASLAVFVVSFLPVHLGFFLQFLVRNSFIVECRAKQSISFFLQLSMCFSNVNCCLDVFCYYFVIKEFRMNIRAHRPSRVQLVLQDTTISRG

Tested on in one assay: not listed separately
The assay is described as follows: Antagonist activity at GRP55E (unknown origin) over-expressed with GFP-tagged beta-arr2 in human U2OS cells assessed as inhibition of LPI induced beta-arrestin recruitment preincubated for 30 mins by beta-arrestin recruitment assay. The format is cell-based.
Conditions: not given
Background: Arrestin recruitment assays detect the binding of arrestin to an activated receptor.
Broadly, the IC50 is the concentration that gives 50% inhibition. Turning to `O=C(N1CCC(n2nc(-c3cccc(C(F)(F)F)c3)oc2=O)CC1)C1(c2ccccc2)CC1`, the IC50 was above 15 µM.

As for `O=C(N1CCC(n2nc(-c3cccs3)oc2=O)CC1)C1(c2ccccc2)CC1`, the IC50 was above 15 µM.

`O=C(c1cccc2ccccc12)N1CCC(n2nc(-c3ccccc3)oc2=O)CC1`: the IC50 was above 15 µM.

`O=C(N1CCC(n2nc(-c3ccco3)oc2=O)CC1)C1(c2ccccc2)CC1`: the IC50 is above 15 µM.

In the next assay the target is G-protein coupled receptor 55 (Homo sapiens, UniProt Q9Y2T6). The assay is described as follows: Antagonist activity at beta-galactosidase fragment-fused GRP55 (unknown origin) over-expressed with N-terminal deletion beta-galactosidase mutant-tagged beta-arr2 in […] cells assessed as inhibition of LPI induced beta-arrestin activity preincubated for 30 mins by PathHunter chemiluminescent complementation assay. Type of assay: cell-based. The following applies: cho-k1. The gist of the method:
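Inhibition of LPI-induced β-arrestin activity was quantitated by chemiluminescence. Concentration-response curves were run in triplicate against 6 μM LPI, and IC50 was derived with 95% confidence intervals.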
On to `COc1ccc(C2(C(=O)N3CCC(n4nc(-c5ccccc5)oc4=O)CC3)CC2)cc1`, for which the IC50 result is “ND(Insoluble)”.

In the case of `COc1ccc(-c2nn(C3CCN(C(=O)C4(c5ccc(OC)cc5)CC4)CC3)c(=O)o2)cc1`, the IC50 entry is on record as “ND(Insoluble)”.

With `O=C(N1CCC(n2nc(-c3ccc(C(F)(F)F)cc3)oc2=O)CC1)C1(c2ccccc2)CC1`, the IC50 entry is on record as “ND(Insoluble)”.

Staying with this assay, now noted: cho-k1; read-out: IC50.
`O=C(N1CCC(n2nc(-c3ccccc3)oc2=O)CC1)C1(c2ccc(Cl)cc2)CC1`: the IC50 was 640 nM.

As to `O=C(N1CCC(n2nc(-c3ccccc3)oc2=O)CC1)C1(c2ccccc2)CC1`, the IC50 amounted to 12000 nM.

As for `O=C(N1CCC(n2nc(-c3ccccc3)oc2=O)CC1)C1(c2ccc(Cl)cc2Cl)CC1`, the IC50 turned out to be 2500 nM.

In the case of `O=C(N1CCC(n2nc(-c3cccnc3)oc2=O)CC1)C1(c2ccccc2)CC1`, the IC50 amounted to 420 nM.

Regarding `COc1ccc(-c2nn(C3CCN(C(=O)C4(c5ccccc5)CC4)CC3)c(=O)o2)cc1`, the IC50 came out at 7000 nM.

As for `COc1ccc(C2(C(=O)N3CCC(n4nc(-c5ccc(C(F)(F)F)cc5)oc4=O)CC3)CC2)cc1`, the IC50 was 1800 nM.

Turning to `Cc1ccc(C2(C(=O)N3CCC(n4nc(-c5ccccc5)oc4=O)CC3)CC2(C)C)cc1` (racemic), the IC50 was 770 nM.

Tested on in another assay: not listed separately
The assay is described as follows: Antagonist activity at HA-epitope tagged GRP55E expressed with GFP-tagged beta-arr2 in human U2OS cells assessed as LPI-stimulated redistribution of beta-arr2 preincubated for 15 mins by beta-arrestin translocation assay. Type of assay: cell-based.
Conditions: not given
Turning to `Cc1cc(C)c2nc(-c3ccccn3)cc(C(=O)Nc3ccc(S(=O)(=O)Nc4onc(C)c4C)cc3)c2c1`, the IC50 is 220 nM.

Consider `Cc1ccc(C2(C(=O)N3CCC(n4nc(-c5ccccc5)oc4=O)CC3)CC2)cc1`, for which the IC50 is 1100 nM.

As to `Cc1nc(N2CCN(C(=O)c3ccco3)CC2)c2c3c(sc2n1)CCCC3`, the IC50 was determined as 700 nM.
